Assay outcomes: PubChem, several laboratories
Mdm2 MdmX PPI: human Mdm2/MdmX binding inhibition | O15151+Q00987 | SaOS-2 split-luciferase Mdm2/MdmX complementation, luminescence | inhibition, % at 8 µM | actives 3% (n = 330,000);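 active = inhibition of at least 50% at 8 µM in the primary screen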
Target sequence (O15151 whole entry, looked up): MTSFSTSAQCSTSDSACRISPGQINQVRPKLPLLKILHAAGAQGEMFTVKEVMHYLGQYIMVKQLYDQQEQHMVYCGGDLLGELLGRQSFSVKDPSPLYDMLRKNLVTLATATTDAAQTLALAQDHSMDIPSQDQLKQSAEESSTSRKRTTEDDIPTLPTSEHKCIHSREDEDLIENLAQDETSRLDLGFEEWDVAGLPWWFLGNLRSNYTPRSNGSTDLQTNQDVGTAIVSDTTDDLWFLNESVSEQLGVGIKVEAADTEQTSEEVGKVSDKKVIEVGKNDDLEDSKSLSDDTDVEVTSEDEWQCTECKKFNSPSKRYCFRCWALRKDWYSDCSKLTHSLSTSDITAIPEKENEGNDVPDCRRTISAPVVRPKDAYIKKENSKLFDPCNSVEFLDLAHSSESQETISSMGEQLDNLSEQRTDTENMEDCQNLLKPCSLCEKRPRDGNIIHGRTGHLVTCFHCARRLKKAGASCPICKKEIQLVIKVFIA
Target sequence (Q00987 whole entry, looked up): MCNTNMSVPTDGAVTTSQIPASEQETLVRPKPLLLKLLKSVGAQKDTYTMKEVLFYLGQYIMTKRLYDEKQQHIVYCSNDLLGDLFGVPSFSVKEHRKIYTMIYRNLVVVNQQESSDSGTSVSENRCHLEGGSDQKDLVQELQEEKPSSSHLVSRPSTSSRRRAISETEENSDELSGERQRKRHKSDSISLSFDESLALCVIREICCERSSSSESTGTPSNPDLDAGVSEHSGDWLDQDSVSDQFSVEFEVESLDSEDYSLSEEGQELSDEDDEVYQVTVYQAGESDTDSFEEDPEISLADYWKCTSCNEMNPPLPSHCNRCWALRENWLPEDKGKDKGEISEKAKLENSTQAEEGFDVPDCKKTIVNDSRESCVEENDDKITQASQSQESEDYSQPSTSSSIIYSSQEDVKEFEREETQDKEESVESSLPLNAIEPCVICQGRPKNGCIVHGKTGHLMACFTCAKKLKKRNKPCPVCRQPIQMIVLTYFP
NLRP3 yeast inh: inhibitors of NALP3 inflammasome in yeast. inhibition, % at 10 µM. actives 0.39% (n = 330,000). Yeast reconstituted NLRP3/ASC/caspase-1, beta-gal luminescence, 24 h;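 active = inhibition of 50% or more; inactive = inhibition below 50%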;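 note: plate controls were induced DMSO wells for no effect and uninduced yeast grown without galactose for full effect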
Calb FLC: affects C. albicans growth with fluconazole; C. albicans CaCi-2 (fluconazole-resistant clinical isolate) + fluconazole, Alamar Blue growth, 48 h; growth inhibition, % (no concentration beside the values); actives 0.57% (n = 300,000); AID 1979;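 active = growth inhibition above about 58% in most replicates, limit read from the data, passing the limit was not always enough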;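 note: all wells also contain fluconazole at 8 µg/ml as a sub-toxic cotreatment; 0% = median of DMSO wells and 100% = median of geldanamycin control wells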
Beta apoptosis: blocks beta cell apoptosis; protection from apoptosis, % (test concentration not listed); actives 0.8% (n = 300,000); INS-1E cytokine-induced death, ATP luminescence, 48 h; percent of positive-control rescue, neutral wells zero; AID 435005;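 active = Every replicate reaches about 75%, or at least half do and their mean reaches it too, limit read from the data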;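 note: 0% = cytokine-treated negative control wells and 100% = positive control rescue; higher means more ATP so stronger rescue from cytokine killing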
CSC inhib: blocks cancer stem cells | cancer stem cell-like cells viability, luminescence | inhibition, % at 7.5 µM | actives 1.1% (n = 300,000); in the data active = inhibition above about 75%; tested in HMLE shEcad cells
T cruzi repl: T. cruzi replication inhibition. T. cruzi beta-gal in NIH3T3, luminescence, 90 h. inhibition, % (no concentration beside the values). actives 1.4% (n = 300,000);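 active = mean inhibition across valid replicates above about 55%, limit read from the data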;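 note: signal also drops with host cell toxicity which is not excluded here; 0% = plate median of DMSO wells and 100% = zero luminescence signal; higher percent means less beta-gal luminescence so fewer parasites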
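System – NIH/3T3 host cells with β-galactosidase reporter T. cruzi · Doses – single 50 nL compound addition per well in DMSO · Reagent – 5000 T. cruzi trypomastigotes/well · Medium – Low-serum DMEM with 2% FBS · Timing – ≥90 h infection period, 3 h prior cell attachment · Evaluation – parasite load inhibition, % · Technique – GalScreen luminescence, 60 min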
* = called active by the depositor; . = no result given. Hits are enriched below; roughly 5.3% of the tested compounds scored in any of these assays.

SMILES | Mdm2 MdmX PPI | NLRP3 yeast inh | Calb FLC | Beta apoptosis | CSC inhib | T cruzi repl
CN(C)Cc1cnc2ccc(Cl)cn12 | 13 | -3 | -3 | -6 | -10 | -7
Nc1nn2cc(-c3ccc(Br)cc3)nc2c2ccccc12 | -121 | 10 | 99* | 8 | . | 18
COc1ccc2[nH]c(C(=O)NCc3ccc4c(c3)OCO4)cc2c1 | -2 | 31 | -6 | -4 | 38 | 15
Nc1nc(-c2ccccn2)nc(N)c1Cc1ccc(Cl)cc1Cl | 40 | 22 | 24 | 96* | -10 | 73*
COc1ccc(C2CC(c3cccs3)=NN2C(=O)CSc2nc(=O)n3ccc(C)cc3n2)cc1 (stereo not given) | 26 | 0 | 2 | 9 | -13 | 37
C#CCOCCOCCOCCNc1nc(N2CCN(C(=O)CCCCCCCCCCNC(=O)[C@H](CCC(=O)O)n3cc(CCCCCN)nn3)CC2)nc(N2CCN(C(=O)CCCCCCCCCCNC(=O)[C@@H]([C@H](C)O)n3cc(C)nn3)CC2)n1 | 22 | 9 | . | -4 | 10 | .
CCN(CC)c1ccc(/C=N/N2CCN(Cc3ccc(Cl)cc3)CC2)c(O)c1 | 14 | 15 | -1 | 0 | 65 | 47
CCS(=O)(=O)N1CCC(C(=O)NCCCN2CCN(c3ccccc3F)CC2)CC1 | 15 | 4 | 2 | -5 | 4 | -5
CCC[n+]1c2ccccc2cc2ccccc21 | 12 | 25 | 94* | 32 | 6 | 61*
Cc1ccc(NC(=O)CSc2ccc(-c3cccnc3)nn2)c(C)c1 | 0 | 18 | 1 | 0 | -2 | 1
CN1CCC(OC(=O)c2ccccc2Cl)CC1 | -13 | 11 | -13 | 2 | 21 | 58*
Cc1cc(C)c2cc(CN(Cc3cccnc3)C(=O)c3ccc(F)cc3)c(Cl)nc2c1 | 7 | -13 | -3 | 23 | -9 | 59*
O=C(COc1ccccc1)NC(=S)Nc1cccc([N+](=O)[O-])c1 | -8 | 30 | -5 | . | -20 | -18
COC(=O)c1ccc(=O)c2nc3/c(=C/O)c(O)cc(=O)c3[nH]c12 | . | . | . | -5 | 7 | .
Cc1nnc(SCC(=O)NC2CC2)n1CCc1ccccc1 | -30 | -10 | 6 | -4 | 6 | -1
COc1ccc(-c2ccc(=O)n(CC(=O)Nc3nnc(C(C)C)s3)n2)cc1OC | 5 | 6 | 7 | . | -1 | -9
CN1/C(=C\C(=O)COc2ccc3c(c2)OCO3)C(C)(C)c2ccccc21 | 2 | 33 | -5 | 61 | 112* | 56*
CCCCOc1nc(N)nc(-c2ccccc2)n1 | -4 | 20 | 12 | -8 | -17 | 2
Cc1ccc(S(=O)(=O)N2CCC(=O)N(C(COCc3ccc(Cl)cc3Cl)Cc3ccccc3)CC2)cc1 (stereo not given) | 39 | 10 | -67 | 19 | 21 | 75*
O=C(CSc1nnc(COc2ccc(F)cc2)o1)N1c2ccccc2CCc2ccccc21 | 18 | 6 | -5 | -2 | 28 | 57*
Cc1nc(NC(=O)c2ccccc2)sc1-c1csc(NCc2ccco2)n1 | -2 | 8 | 12 | . | . | -13
CSc1nnc2n(-c3ccccc3)c(=O)c3c4c(sc3n12)CCC4 | 4 | 14 | . | 6 | -21 | .
CC(C(=O)Nc1ccccc1C(=O)O)n1c(C(F)(F)F)nc2ccccc21 (stereo not given) | -5 | 19 | -4 | 2 | -3 | 71*
O=[N+]([O-])c1cccnc1N/N=C/c1ccccc1O | 47 | 24 | -18 | 110* | 53 | 44
CCCCNc1c(-c2cccc(SC3CCCCC3)c2)nc2ccc(Cl)cn12 | -13 | -2 | 14 | . | 4 | 39
SMILES | Mdm2 MdmX PPI | NLRP3 yeast inh | Calb FLC | Beta apoptosis | CSC inhib | T cruzi repl
Cc1cc(C)n2nc(SCc3nnc(SCc4ccccc4C)s3)nc2n1 | 23 | 19 | -15 | 103* | -24 | 12
CCOC(=O)c1c(NC(NC(=O)C(C)C)C(Cl)(Cl)Cl)sc2c1CCC2 (stereo not given) | -26 | 5 | -1 | 5 | 101* | 16
NNC(=O)[C@@H]1C[C@@H]1c1ccccc1 | 12 | 12 | -8 | -1 | -10 | 1
O=C(N/N=C/c1ccsc1)c1c[nH]c2ccccc12 | 23 | 0 | -5 | 2 | -18 | 8
COc1ccc(/C=C/C(=O)Nc2nnc(C(C)C)s2)cc1OC | 17 | 14 | 1 | -5 | 0 | 3
COc1cc(OC)cc(C(=O)N(CN2CCCC2=O)c2ccccc2OC)c1 | 20 | -6 | 6 | -1 | -5 | -9
C[C@@]12CCC=C[C@H]1[C@H](c1ccc3ccccc3c1)N(Cc1ccccc1)C2=O | 43 | 2 | -5 | -8 | 86* | 22
Oc1ccc(-c2csc(Nc3ccccn3)n2)c(O)c1 | -89 | 9 | 1 | 15 | 103* | 6
Cc1c(N2C(=O)c3cccc4cccc(c34)C2=O)cnn1C | 6 | 21 | 1 | -1 | 4 | -5
Cc1ncc(CN2CCCC(CCC(=O)NCc3ccc(F)c(F)c3)C2)s1 (stereo not given) | 3 | 13 | -4 | -5 | -1 | 61*
O=C1CCCN1CCCN=c1c([N+](=O)[O-])nn(-c2ccc(Cl)cc2)n1O | . | . | 85* | . | . | 68*
Cc1cc(C(=O)N/N=C/c2ccc([N+](=O)[O-])s2)c2ccccc2n1 | 26 | 3 | 31 | -1 | . | 61*
CC(C)[C@H](NC(=O)[C@@H]1Cc2ccccc2CN1C(=O)OC(C)(C)C)C(=O)NCc1ccco1 | 8 | -3 | 2 | -1 | -6 | 11
c1ccc(CN2CCN(c3nc(-c4ccccc4)nc(-n4ccnc4)n3)CC2)cc1 | 16 | -1 | 7 | 39 | 42 | 60*
C#CCOC(=O)CCCC(=O)NCCCCCCCC | 0 | 36 | 109* | -4 | -6 | -16
O=C(OCC(=O)c1c[nH]c2ccccc12)c1ccco1 | 10 | 12 | -8 | -2 | -8 | 3
CCCOC1CCCN(C(=O)c2cc(Cl)c(Cl)cc2C(=O)O)C1 (stereo not given) | 6 | 20 | -3 | 1 | . | -10
O=C(COc1ccccc1)Nc1cccc(-c2nc3cc4ccccc4cc3[nH]2)c1 | -146 | 25 | 109* | 33 | 88* | 20
O=C(C(Sc1ccccc1)c1ccccc1)N1CCN(c2ccccc2F)CC1 (stereo not given) | -6 | 16 | -1 | 90* | . | 6
CN1CCN(CCOc2ccc(Cc3ccccc3)cc2)CC1 | 16 | 14 | -13 | 1 | 51 | 55*
Cc1ccc(NC(=O)Cn2c(O)c(N=NC(=O)c3cc4ccccc4cc3O)c3ccccc32)cc1 | . | . | . | 102* | 99* | .
